In ChEMBL document CHEMBL1124562, “(3-Amino-2-oxoalkyl)phosphonic acids and their analogues as novel inhibitors of D-alanine:D-alanine ligase” (J Med Chem, 1989):
Each block holds one molecule with its values, some of them ahead of it.

Tests used:
Enterococcus faecalis [1] = assay: Percent inhibition of D-Alanine-D-Alanine Ligase at 10e-3 M of the compound
Summary of the method: (§1)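 Enzyme was a 50% ammonium sulphate fraction from sonicated Streptococcus faecalis ATCC 8043 extract (0.38 units/mg). Inhibitor was preincubated 40 min at room temperature with enzyme, 0.008 M MgCl2, 0.01 M KCl and 0.05 M Tris-Cl pH 7.9. Then 0.005 M ATP and 0.005 M (14C-1)-D-alanine were added and the mix held 30 min at 37 °C. Radiolabelled product was resolved by silica TLC and integrated.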

[2] = Inhibition of DAla-DAla Ligase at 10e -3 M of the compound; design: species or system Enterococcus faecalis; summary of the method: as §1
Enterococcus faecalis [3] = assay: Percent inhibition of DAla-DAla Ligase at 10e -3 M of the compound; summary of the method: as §1
[4] = Inhibition of D-Alanine-D-Alanine Ligase Ligase by the compound; design: species or system Enterococcus faecalis; summary of the method: as §1
[5] = Inhibition of DAla-DAla Ligase by the compound; design: species or system Enterococcus faecalis; summary of the method: as §1
Enterococcus faecalis [6] = assay: Percent inhibition of DAla-DAla Ligase at 10e-3 M of the compound; summary of the method: as §1

SMILES: C[C@@H](N)P(=O)(O)O
IC50 [2]: 930 µM

SMILES: NC(CCC(=O)CP(=O)(O)O)C(=O)O (centres undefined)
Ki [4]: 500 µM

SMILES: C[C@@H](N)C(=O)NP(=O)(O)O
inhibition (Enterococcus faecalis [3]): 85%
Ki [5]: 50 µM

SMILES: N[C@@H]1CONC1=O [CYCLOSERINE]
Ki [5]: 250 µM

SMILES: C[C@H](N)C(=O)CP(=O)(O)O
inhibition (Enterococcus faecalis [1]): 14%

SMILES: C[C@@H](N)C(=O)CP(=O)(O)O
inhibition (Enterococcus faecalis [6]): 71%
Ki [5]: 510 µM

Further lines, results first:

inhibition (Enterococcus faecalis [1]): 10%
SMILES: C[C@@H](N)C(=O)CCP(=O)(O)O

inhibition (Enterococcus faecalis [3]): 24%
SMILES: C[C@@H](N)/C=C/P(=O)(O)O

inhibition (Enterococcus faecalis [1]): 32%
SMILES: C[C@@H](N)C(O)C(O)P(=O)(O)O (some centres undefined)

inhibition (Enterococcus faecalis [1]): 18%
SMILES: CC(C(=O)[C@@H](C)N)P(=O)(O)O (some centres undefined)

inhibition (Enterococcus faecalis [1]): 26%
SMILES: CC[C@@H](N)C(=O)CP(=O)(O)O

inhibition (Enterococcus faecalis [1]): 25%
SMILES: C[C@@H](N)C(O)CP(=O)(O)O (some centres undefined)
